Data as given in ChEMBL document CHEMBL4680268, “Pharmacomodulations of the benzoyl-thiosemicarbazide scaffold reveal antimicrobial agents targeting d-alanyl-d-alanine ligase in bacterio” (Eur J Med Chem, 2020).
≈ marks a conversion by molar mass, not a printed value. Calls of active or inactive are those of the source. The calls are words filed in the database; no cut-off is given here.

What was measured:
Enterococcus faecalis [1] = assay: Antibacterial activity against vancomycin resistant Enterococcus faecalis BM4390 harboring VanB mutant with inactive Ddl and constitutive expression of D-Ala-D-Lac assessed as reduction in bacterial growth incubated for 18 to 24 hrs by broth microdilution method; type: functional; conditions: time 18-24 hrs
In short: (§1)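 Broth microdilution in cation-adjusted Mueller-Hinton broth per CLSI; inoculum 10⁶ bacteria/mL. Two-fold serial dilutions, compound in broth with 5% DMSO mixed 1:1 with bacterial suspension, giving 2.5% DMSO final. Top concentration 0.1, 0.4 or 0.8 mM depending on solubility. Incubated 18–24 h at 37 °C. MIC = lowest concentration preventing visible growth.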

Enterococcus faecalis [2] = assay: Antibacterial activity against vancomycin resistant Enterococcus faecalis JH2-2::C1 harboring constitutive expression of Ddl and vanB ligase assessed as reduction in bacterial growth incubated for 18 to 24 hrs by broth microdilution method; type: functional; conditions: time 18-24 hrs; in short: as §1
Staphylococcus aureus [3] = assay: Antibacterial activity against methicillin resistant and vancomycin intermediate resistant Staphylococcus aureus MU50 assessed as reduction in bacterial growth incubated for 18 to 24 hrs by broth microdilution method; type: functional; conditions: time 18-24 hrs; in short: as §1
Staphylococcus aureus [4] = assay: Antibacterial activity against methicillin and linezolid resistant Staphylococcus aureus NRS119 assessed as reduction in bacterial growth incubated for 18 to 24 hrs by broth microdilution method; type: functional; conditions: time 18-24 hrs; in short: as §1
Staphylococcus aureus [5] = assay: Antibacterial activity against hospital-acquired vancomycin resistant Staphylococcus aureus VRS-1 assessed as reduction in bacterial growth incubated for 18 to 24 hrs by broth microdilution method; type: functional; conditions: time 18-24 hrs; in short: as §1
Enterococcus faecalis [6] = assay: Inhibition of recombinant Enterococcus faecalis C-terminal His6-tagged DdlB expressed in Escherichia coli LMG194 assessed as residual activity using D-Ala as substrate at 100 uM preincubated with enzyme for 30 mins followed by substrate addition and measured after 20 mins by malachite green based colorimetric analysis relative to control; conditions: time 50.0 min
In short: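 Purified E. faecalis His-tagged DdlB (20 mg/L) preincubated 30 min at 30 °C with 100 µM compound and 500 µM ATP in 20 mM Tris-HCl pH 7.4, 10 mM MgCl₂, 10 mM KCl, 10% DMSO; 1 mM D-Ala added, 20 min at 30 °C. Phosphate detected with malachite green reagent, A650 after 25 min dark; residual activity versus no-inhibitor control, triplicate.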

[7] = Inhibition of recombinant Enterococcus faecalis C-terminal His6-tagged DdlB expressed in Escherichia coli LMG194 using D-Ala as substrate preincubated with enzyme for 30 mins followed by substrate addition and measured after 20 mins by malachite green based colorimetric analysis
In short: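 DdlB (20 mg/L) malachite green phosphate assay: enzyme, inhibitor and 500 µM ATP preincubated 30 min at 30 °C in Tris-HCl pH 7.4 buffer with MgCl₂, KCl and 10% DMSO, then 1 mM D-Ala for 20 min; A650 read. IC₅₀ from 11 concentrations, also run with 0.01% Triton X-100; mean ± SD of triplicates, n ≥ 2; EC₅₀ given where maximal inhibition stayed below 50%.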

Staphylococcus aureus [8] = assay: Antibacterial activity against Staphylococcus aureus ATCC 25923 assessed as reduction in bacterial growth incubated for 18 to 24 hrs by broth microdilution method; type: functional; conditions: time 18-24 hrs
Enterococcus faecalis [9] = assay: Antibacterial activity against Enterococcus faecalis ATCC 29212 assessed as reduction in bacterial growth incubated for 18 to 24 hrs by broth microdilution method; type: functional; conditions: time 18-24 hrs
Enterococcus faecalis [10] = assay: Antibacterial activity against vancomycin resistant Enterococcus faecalis BM4575 harboring VanE genotype, constitutive expression of Ddl and VanE D-Ala-D-Ser ligase assessed as reduction in bacterial growth incubated for 18 to 24 hrs by broth microdilution method; type: functional; conditions: time 18-24 hrs; in short: as §1
Staphylococcus aureus [11] = assay: Antibacterial activity against community-acquired methicillin and erythromycin resistant Staphylococcus aureus SA325 assessed as reduction in bacterial growth incubated for 18 to 24 hrs by broth microdilution method; type: functional; conditions: time 18-24 hrs; in short: as §1
Staphylococcus aureus [12] = assay: Antibacterial activity against hospital-acquired methicillin/ciprofloxacin and moxifloxacin resistant Staphylococcus aureus SA481 assessed as reduction in bacterial growth incubated for 18 to 24 hrs by broth microdilution method; type: functional; conditions: time 18-24 hrs; in short: as §1
Klebsiella pneumoniae = assay: Antibacterial activity against Klebsiella pneumoniae ATCC700603 assessed as reduction in bacterial growth incubated for 18 to 24 hrs by broth microdilution method; type: functional, organism-based; conditions: 700603, time 18-24 hrs
In short: (§2)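 Microdilution in cation-adjusted Mueller-Hinton broth per CLSI; two-fold compound series in CAMHB with 5% DMSO mixed 1:1 with bacterial suspension, giving 10⁶ bacteria/mL inoculum and 2.5% DMSO final. Top concentrations 0.1, 0.4 or 0.8 mM depending on solubility. Incubated 18–24 h at 37 °C; MIC read as lowest concentration preventing visible growth.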

Escherichia coli = assay: Antibacterial activity against Escherichia coli ATCC 25922 assessed as reduction in bacterial growth incubated for 18 to 24 hrs by broth microdilution method; type: functional, organism-based; conditions: time 18-24 hrs; in short: as §2
Pseudomonas aeruginosa = assay: Antibacterial activity against Pseudomonas aeruginosa PAO1 assessed as reduction in bacterial growth incubated for 18 to 24 hrs by broth microdilution method; type: functional, organism-based; conditions: time 18-24 hrs; in short: as §2
Cell membrane = assay: Disruption of bacterial cell membrane in Staphylococcus aureus ATCC 25923 assessed as increase in PI uptake at 1 to 5 times MIC measured every 10 mins for 2 hrs by PI dye based spectrophotometry
In short: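 Mid-log S. aureus ATCC 25923 (grown in MHB from OD₆₀₀ 0.05) washed into BET buffer (pH 7.5) at 1.11×10⁶ CFU/mL with 12 nM propidium iodide; compound at 1, 2, 5× MIC, 5% DMSO final. SDS 0.5% positive, buffer negative control. Fluorescence (ex 532/em 620 nm) read in the dark every 10 min for 2 h; triplicate.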

Staphylococcus aureus [13] = assay: Inhibition of Ddl in Staphylococcus aureus ATCC 25923 assessed as increase in D-Ala/D-Ala-D-Ala ratio at 2 times MIC incubated for 30 mins by UHPLC-MS/MS analysis
In short: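 Log-phase S. aureus ATCC 25923 in MHB with 5% DMSO (from OD₆₀₀ 0.05) treated with compound at 2× MIC for 0–30 min; untreated and D-cycloserine 2× MIC controls. Cells chilled, pelleted, washed in M9, lysed in ice-cold MeOH/H₂O/formic acid 80:20:0.1, supernatants derivatized with Marfey's reagent in triplicate; L-Ala, D-Ala, D-Ala-D-Ala quantified by UPLC-MS/MS.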

Row | SMILES | MIC (Enterococcus faecalis [1]) | MIC (Enterococcus faecalis [2]) | MIC (Staphylococcus aureus [3]) | MIC (Staphylococcus aureus [4]) | MIC (Staphylococcus aureus [5]) | Activity (Enterococcus faecalis [6]) | IC50 [7] | MIC (Staphylococcus aureus [8]) | MIC (Enterococcus faecalis [9]) | MIC (Enterococcus faecalis [10]) | MIC (Staphylococcus aureus [11]) | MIC (Staphylococcus aureus [12]) | Activity (Klebsiella pneumoniae) | Activity (Escherichia coli) | Activity (Pseudomonas aeruginosa) | Activity (Cell membrane) | inhibition (Staphylococcus aureus [13])
1 | CN[C@H](CC(C)C)C(=O)N[C@H]1C(=O)N[C@@H](CC(N)=O)C(=O)N[C@H]2C(=O)N[C@H]3C(=O)N[C@H](C(=O)N[C@H](C(=O)O)c4cc(O)cc(O)c4-c4cc3ccc4O)[C@H](O)c3ccc(c(Cl)c3)Oc3cc2cc(c3O[C@@H]2O[C@H](CO)[C@@H](O)[C@H](O)[C@H]2O[C@H]2C[C@](C)(N)[C@H](O)[C@H](C)O2)Oc2ccc(cc2Cl)[C@H]1O [VANCOMYCIN] | 700 µM (≈ 1010 µg/mL) | 350 µM (≈ 507 µg/mL) | 5 µM (≈ 7.25 µg/mL) | 0.7 µM (≈ 1.01 µg/mL) | > 175 µM |  |  |  |  |  |  |  |  |  |  |  | 
2 | O=C(NC(=S)NNC(=O)c1ccccc1O)c1ccc(Cl)c(Cl)c1 | 25 µM (≈ 9.61 µg/mL) | 12.5 µM (≈ 4.8 µg/mL) | 25 µM (≈ 9.61 µg/mL) | 25 µM (≈ 9.61 µg/mL) | 100 µM (≈ 38.4 µg/mL) | > 50% | 1150 nM | 25 µM (≈ 9.61 µg/mL) | 50 µM (≈ 19.2 µg/mL) | 50 µM (≈ 19.2 µg/mL) | 50 µM (≈ 19.2 µg/mL) | 25 µM (≈ 9.61 µg/mL) | inactive | inactive | inactive |  | 
3 | O=C(NC(=S)NNC(=O)c1ccccc1O)c1ccccc1 | > 100 µM | > 100 µM | > 100 µM | > 100 µM | 100 µM (≈ 31.5 µg/mL) | > 50% | 810 nM | 100 µM (≈ 31.5 µg/mL) | 100 µM (≈ 31.5 µg/mL) | > 100 µM | 100 µM (≈ 31.5 µg/mL) | 100 µM (≈ 31.5 µg/mL) | inactive | inactive | inactive |  | 
4 | O=C(NNC(=S)Nc1ccc(F)c(F)c1)c1ccccc1O |  |  |  |  |  | > 50% | 920 nM | 400 µM (≈ 129 µg/mL) | 400 µM (≈ 129 µg/mL) |  |  |  | inactive | inactive | inactive |  | 
5 | O=C(NNC(=S)Nc1ccccc1)c1ccccc1O | > 800 µM | > 800 µM | 800 µM (≈ 230 µg/mL) | > 800 µM | 800 µM (≈ 230 µg/mL) |  | 740 nM | 800 µM (≈ 230 µg/mL) | > 800 µM | > 800 µM | 800 µM (≈ 230 µg/mL) | 800 µM (≈ 230 µg/mL) | inactive | inactive | inactive |  | 
6 | O=C(NNC(=S)Nc1ccc(C(F)(F)F)cc1)c1ccccc1O | > 100 µM | 100 µM (≈ 35.5 µg/mL) | 100 µM (≈ 35.5 µg/mL) | 100 µM (≈ 35.5 µg/mL) | 100 µM (≈ 35.5 µg/mL) |  | 630 nM | 50 µM (≈ 17.8 µg/mL) | 50 µM (≈ 17.8 µg/mL) | 100 µM (≈ 35.5 µg/mL) | 100 µM (≈ 35.5 µg/mL) | 100 µM (≈ 35.5 µg/mL) | inactive | inactive | inactive |  | 
7 | N[C@H]1CONC1=O [LEVCYCLOSERINE] | 5020 µM (≈ 512 µg/mL) | 5020 µM (≈ 512 µg/mL) | 627 µM (≈ 64 µg/mL) | 627 µM (≈ 64 µg/mL) | 157 µM (≈ 16 µg/mL) |  | 262000 nM | 313 µM (≈ 32 µg/mL) | 1250 µM (≈ 128 µg/mL) | > 5020 µM | 1250 µM (≈ 128 µg/mL) | 1250 µM (≈ 128 µg/mL) |  |  |  | inactive | Active
8 | O=C(NNC(=S)Nc1ccc(F)c(F)c1F)c1ccccc1O | > 400 µM | > 400 µM | 400 µM (≈ 137 µg/mL) | 400 µM (≈ 137 µg/mL) | 400 µM (≈ 137 µg/mL) |  | 640 nM | 200 µM (≈ 68.3 µg/mL) | 200 µM (≈ 68.3 µg/mL) | 400 µM (≈ 137 µg/mL) | 400 µM (≈ 137 µg/mL) | 400 µM (≈ 137 µg/mL) | inactive | inactive | inactive |  | 
9 | O=C(NNC(=S)Nc1ccc(Cl)c(Cl)c1)c1ccccc1O | 50 µM (≈ 17.8 µg/mL) | 100 µM (≈ 35.6 µg/mL) | 100 µM (≈ 35.6 µg/mL) | 50 µM (≈ 17.8 µg/mL) | 50 µM (≈ 17.8 µg/mL) |  | 1170 nM | 100 µM (≈ 35.6 µg/mL) | 50 µM (≈ 17.8 µg/mL) | 50 µM (≈ 17.8 µg/mL) | 50 µM (≈ 17.8 µg/mL) | 100 µM (≈ 35.6 µg/mL) | inactive | inactive | inactive | inactive | 
10 | O=C(NNC(=S)Nc1ccc(F)cc1)c1ccccc1O | > 100 µM | > 100 µM | > 100 µM | > 100 µM | > 100 µM |  | 890 nM | > 100 µM | 200 µM (≈ 61.1 µg/mL) | > 100 µM | > 100 µM | > 100 µM | inactive | inactive | inactive |  | 
11 | Oc1ccccc1NC(=S)Nc1ccc(Cl)c(Cl)c1 | 50 µM (≈ 15.7 µg/mL) | 50 µM (≈ 15.7 µg/mL) | 50 µM (≈ 15.7 µg/mL) | 50 µM (≈ 15.7 µg/mL) | 100 µM (≈ 31.3 µg/mL) | > 100% |  | 25 µM (≈ 7.83 µg/mL) | 50 µM (≈ 15.7 µg/mL) | 100 µM (≈ 31.3 µg/mL) | 50 µM (≈ 15.7 µg/mL) | 50 µM (≈ 15.7 µg/mL) | inactive | inactive | inactive |  | 
